{
  "source": "ChEMBL document CHEMBL4033782",
  "about": "“Structural Modification of Natural Product Tanshinone I Leading to Discovery of Novel Nitrogen-Enriched Derivatives with Enhanced Anticancer Profile and Improved Drug-like Properties” (J Med Chem, 2018)",
  "key": {"Liver [1]": {"system": "Liver", "assay": "Half life in mouse liver microsomes at 0.1 uM up to 60 mins by LC-MS/MS analysis", "assay_type": "ADME, microsome", "settings": "microsomes, 1 h, 0.1 µM", "method_in_brief": "(§1)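 Compound at 0.1 μM final (0.01% DMSO, 0.005% BSA) incubated at 37 °C with human, rat or mouse liver microsomes (0.33 mg/mL protein) in 0.1 M Tris/HCl pH 7.4, with 5 mM MgCl2 and 1 mM NADPH. Samples taken at 0, 7, 17, 30 and 60 min, quenched by methanol precipitation, centrifuged, and parent measured by LC-MS/MS. T1/2 and Clint derived.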"}, "Liver [2]": {"system": "Liver", "assay": "Intrinsic clearance in human liver microsomes assessed as per mg protein up to 60 mins by LC-MS/MS analysis", "assay_type": "ADME, microsome", "settings": "1 h", "method_in_brief": "as §1"}, "HCT-116 [3]": {"system": "HCT-116", "assay": "Induction of apoptosis in human HCT116 cells assessed as cleavage of PARP at 2 uM after 48 hrs by Western blot analysis", "assay_type": "functional, cell-based", "method_in_brief": "(§2)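 HCT116 cells, with or without a 1 h pretreatment with 20 μM Z-VAD-FMK, exposed for 48 h. Lysed on ice in Hepes/NaCl/Triton X-100 buffer with protease/phosphatase inhibitors and clarified at 12,000×g. Equal protein run by SDS-PAGE, blotted to nitrocellulose, probed overnight at 4 °C for PARP, caspase 3, caspase 7 and β-actin. HRP secondaries, ECL detection.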"}, "KB": {"system": "KB", "assay": "Antiproliferative activity against human KB cells after 72 hrs by sulforhodamine B assay", "assay_type": "functional, cell-based", "method_in_brief": "(§3)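 Cells grown in ATCC-specified medium with 10% heat-inactivated FBS, penicillin/streptomycin and 10 mM Hepes, at 37 °C under 5% CO2. Seeded, cultured overnight, then exposed to gradient concentrations for 72 h. Growth read by SRB staining; inhibition % = [1−(A450 treated/A450 control)]×100. IC50 obtained by the Logit method from independent experiments.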"}, "[4]": {"assay": "Half life in Sprague-Dawley rat at 3.90 mg/kg, po by LC-ESI-MS/MS analysis", "assay_type": "ADME, organism-based", "settings": "in vivo, 3.9 mg/kg"}, "[5]": {"assay": "Half life in human liver microsomes at 0.1 uM up to 60 mins by LC-MS/MS analysis", "assay_type": "ADME, microsome", "method_in_brief": "as §1"}, "[6]": {"assay": "Oral bioavailability in Sprague-Dawley rat at 3.90 mg/kg by LC-ESI-MS/MS analysis", "assay_type": "ADME, organism-based", "settings": "in vivo, 3.9 mg/kg"}, "HCT-116 [7]": {"system": "HCT-116", "assay": "Induction of apoptosis in human HCT116 cells pretreated with Z-VAD-FMK pan-caspase inhibitor for 1 hr assessed as early apoptotic cells at 2 uM after 48 hrs by Annexin V-FITC/propidium iodide staining-based FACS analysis (reference value: 1.34%)", "assay_type": "functional", "parameters": "scale not given: the % may be the effect or the level left"}, "Liver [8]": {"system": "Liver", "assay": "Intrinsic clearance in rat liver microsomes assessed per mg protein up to 60 mins by LC-MS/MS analysis", "assay_type": "ADME, microsome", "settings": "1 h", "method_in_brief": "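Liver microsomes (0.33 mg/mL protein) in 0.1 M Tris/HCl pH 7.4 with 5 mM MgCl2, 1 mM NADPH, compound at 0.1 μM final (0.01% DMSO, 0.005% BSA), 37 °C; samples at 0, 7, 17, 30, 60 min quenched in methanol, centrifuged, LC-MS/MS; T1/2 and Clint per g protein derived.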"}, "HCT-116 [9]": {"system": "HCT-116", "assay": "Induction of apoptosis in human HCT116 cells pretreated with Z-VAD-FMK pan-caspase inhibitor for 1 hr assessed as activation of caspase 3/7 at 2 uM after 48 hrs by Western blot analysis", "assay_type": "functional, cell-based", "method_in_brief": "as §2"}, "Liver [10]": {"system": "Liver", "assay": "Intrinsic clearance in mouse liver microsomes assessed per mg protein up to 60 mins by LC-MS/MS analysis", "assay_type": "ADME, microsome", "settings": "1 h", "method_in_brief": "as §1"}, "HCT-116 [11]": {"system": "HCT-116", "assay": "Induction of apoptosis in human HCT116 cells assessed as early apoptotic cells at 2 uM after 48 hrs by Annexin V-FITC/propidium iodide staining-based FACS analysis (reference value: 2.35%)", "assay_type": "functional"}, "HCT-116 [12]": {"system": "HCT-116", "assay": "Induction of apoptosis in human HCT116 cells assessed as activation of caspase 3/7 at 1.0 to 4.0 uM after 24 hrs by Caspase-Glo 3/7 assay"}, "HCT-116 [13]": {"system": "HCT-116", "assay": "Induction of apoptosis in human HCT116 cells pretreated with Z-VAD-FMK pan-caspase inhibitor for 1 hr assessed as late apoptotic cells at 2 uM after 48 hrs by Annexin V-FITC/propidium iodide staining-based FACS analysis (reference value: 3.15%)", "assay_type": "functional", "parameters": "scale not given: the % may be the effect or the level left"}, "HCT-116 [14]": {"system": "HCT-116", "assay": "Induction of apoptosis in human HCT116 cells assessed as activation of caspase 3/7 at 2 uM after 48 hrs by Western blot analysis", "assay_type": "functional, cell-based", "method_in_brief": "as §2"}, "HCT-116 [15]": {"system": "HCT-116", "assay": "Induction of apoptosis in human HCT116 cells pretreated with Z-VAD-FMK pan-caspase inhibitor for 1 hr assessed as cleavage of PARP at 2 uM after 48 hrs by Western blot analysis", "assay_type": "functional, cell-based", "method_in_brief": "as §2"}, "[16]": {"assay": "Antiproliferative activity against human KB/VCR cells after 72 hrs by sulforhodamine B assay", "assay_type": "functional, cell-based", "method_in_brief": "as §3"}, "[17]": {"assay": "Half life in rat liver microsomes at 0.1 uM up to 60 mins by LC-MS/MS analysis", "assay_type": "ADME, microsome", "method_in_brief": "as §1"}, "[18]": {"assay": "Aqueous solubility of the compound by HPLC method", "assay_type": "physicochemical", "settings": "buffer", "method_in_brief": "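Solubility determined by an HPLC method, with one-point calibration against standards of known concentration. Mean ± SD of at least three independent experiments.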"}, "HCT-116 [19]": {"system": "HCT-116", "assay": "Induction of apoptosis in human HCT116 cells assessed as late apoptotic cells at 2 uM after 48 hrs by Annexin V-FITC/propidium iodide staining-based FACS analysis (reference value: 5.74%)", "assay_type": "functional"}},
  "note": "Activity calls are given as the source filed them. No cut-off for these calls is given here.",
  "data": [
    {"smiles": "Cc1coc2c1C(=O)C(=O)c1c-2ccc2c(C)cccc12", "note": "[TANSHINONE I]", "values": [
      {"measurement": "t1/2", "setting": "Liver [1]", "result": "Nd(Unstable)"},
      {"measurement": "intrinsic clearance", "setting": "Liver [2]", "result": 325, "unit": "mL/min/g"},
      {"measurement": "Activity", "setting": "HCT-116 [3]", "result": "inactive"},
      {"measurement": "IC50", "setting": "KB", "result": 5.87, "unit": "µM"},
      {"measurement": "half-life", "setting": "[4]", "result": 10.2, "unit": "min"},
      {"measurement": "half-life at 0.1 µM", "setting": "[5]", "result": 6.45, "unit": "min"},
      {"measurement": "bioavailability", "setting": "[6]", "result": 0, "unit": "%"},
      {"measurement": "Activity", "setting": "HCT-116 [7]", "result": 4.24, "unit": "%"},
      {"measurement": "intrinsic clearance", "setting": "Liver [8]", "result": 836, "unit": "mL/min/g"},
      {"measurement": "Activity", "setting": "HCT-116 [9]", "result": "inactive"},
      {"measurement": "intrinsic clearance", "setting": "Liver [10]", "result": "Nd(Unstable)"},
      {"measurement": "Activity", "setting": "HCT-116 [11]", "result": 3.81, "unit": "%"},
      {"measurement": "Activity", "setting": "HCT-116 [12]", "result": "inactive"},
      {"measurement": "Activity", "setting": "HCT-116 [13]", "result": 7.11, "unit": "%"},
      {"measurement": "Activity", "setting": "HCT-116 [14]", "result": "inactive"},
      {"measurement": "Activity", "setting": "HCT-116 [15]", "result": "inactive"},
      {"measurement": "IC50", "setting": "[16]", "result": 4.4, "unit": "µM"},
      {"measurement": "half-life at 0.1 µM", "setting": "[17]", "result": 2.51, "unit": "min"},
      {"measurement": "solubility", "setting": "[18]", "result": "< 0.1", "unit": "µg/mL"},
      {"measurement": "Activity", "setting": "HCT-116 [19]", "result": 5.46, "unit": "%"}
    ]}
  ]
}
